# ChEMBL document CHEMBL4052626, “Identification of thiazolo[5,4-d]pyrimidine derivatives as potent antiproliferative agents through the drug repurposing strategy” (Eur J Med Chem, 2017)
# Active and inactive are the calls of the source. The calls are words filed in the database; no cut-off is given here.
# Tests used:
# [1] = system: MGC-803; assay: Antiproliferative activity against human MGC803 cells after 72 hrs by MTT assay; assay type: functional, cell-based; settings: MGC-803, 72 h
# In short: (§1)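 Cells in exponential growth were plated at 3,000 per well and left 24 h. Medium was then replaced with fresh medium holding graded compound concentrations, and incubation ran 72 h. Viability was read by MTT at 570 nm.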
# [2] = system: NCI-H1650; assay: Antiproliferative activity against human NCI-H1650 cells after 72 hrs by MTT assay; assay type: functional, cell-based; settings: NCI-H1650, 72 h; in short: as §1
# [3] = system: HGC-27; assay: Antiproliferative activity against human HGC27 cells after 72 hrs by MTT assay; assay type: functional, cell-based; settings: HGC-27, 72 h; in short: as §1
# [4] = system: GES1; assay: Cytotoxicity against human GES-1 cells after 72 hrs by MTT assay; assay type: cell-based; settings: GES1, 72 h; in short: as §1
# [5] = Selectivity index, ratio of IC50 for human GES-1 cells to IC50 for human MGC803 cells; assay type: functional
# In short: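 SI equals IC50 in GES-1 divided by IC50 in MGC803. Both IC50s come from 72 h exposure in the MTT viability assay, with 3,000 cells/well plated 24 h before dosing. Each is the mean ± SD of three independent experiments.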
# [6] = system: MGC-803; assay: Induction of apoptosis in human MGC803 cells at 1 uM after 24 hrs by annexin V-FITC/propidium iodide staining-based assay (reference value: 2.3%); assay type: functional
# [7] = system: MGC-803; assay: Antiproliferative activity against human MGC803 cells assessed as reduction in colony formation at 3 uM after 9 days by crystal violet staining-based clonogenic assay relative to control; assay type: functional; settings: MGC-803, 216 h
# In short: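 MGC803 were seeded at 1000 cells/well, allowed 24 h, then given fresh medium with graded compound concentrations for 9 days. Cells were PBS-washed, fixed in 4% paraformaldehyde and stained with 0.1% crystal violet. A colony was counted as >10 cells. Inhibition rate = (1 − treated count/control count) × 100%. Run in triplicate.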
# [8] = system: MGC-803; assay: Antimigratory activity against human MGC803 cells assessed as reduction in wound healing at 1 uM by inverted microscopic method; assay type: functional, cell-based; settings: TDE = time-dependent effect
# In short: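 MGC803 in 24-well format were scratched with a 10 µL tip. Cells were then incubated with graded compound concentrations for the indicated times. Wound closure was photographed under an inverted microscope.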
# [9] = system: MGC-803; assay: Induction of apoptosis in human MGC803 cells assessed as cell rounding at 1 to 5 uM after 24 hrs by Hoechst 33258 staining-based fluorescence microscopic analysis; assay type: functional
# In short: (§2)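 MGC803 were seeded at 2×10^5/well and allowed to adhere overnight. They were exposed to graded concentrations for 24 h, then stained with Hoechst 33258 for 30 min in the dark. Nuclear morphology was examined by fluorescence microscopy.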
# [10] = system: MGC-803; assay: Induction of apoptosis in human MGC803 cells assessed as chromatin shrinkage at 1 to 5 uM after 24 hrs by Hoechst 33258 staining-based fluorescence microscopic analysis; assay type: functional, cell-based; in short: as §2
# [11] = system: MGC-803; assay: Induction of apoptosis in human MGC803 cells assessed as formation of apoptotic bodies at 1 to 5 uM after 24 hrs by Hoechst 33258 staining-based fluorescence microscopic analysis; assay type: functional, cell-based; in short: as §2
# [12] = system: MGC-803; assay: Induction of apoptosis in human MGC803 cells assessed as increase in Bax protein levels after 24 by Western blot analysis; assay type: functional, cell-based
# In short: (§3)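 After 24 h treatment at graded concentrations, MGC803 were lysed 30 min in RIPA buffer with protease inhibitors and spun at 12,000 rpm for 10 min at 4 °C. Protein was quantified by BCA, then run on SDS-PAGE and blotted to nitrocellulose. Membranes were blocked in 5% milk for 2 h, incubated with primary antibodies overnight at 4 °C, then secondary (1:5000) for 2 h. Detection was by ECL.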
# [13] = system: MGC-803; assay: Induction of apoptosis in human MGC803 cells assessed as decrease in BCL-2 protein levels at 1 to 5 uM after 24 hrs by Western blot analysis; assay type: functional, cell-based; in short: as §3
# [14] = system: MGC-803; assay: Induction of apoptosis in human MGC803 cells assessed as increase in cleaved caspase-3 protein levels at 1 to 5 uM after 24 by Western blot analysis; assay type: functional, cell-based; in short: as §3
# [15] = system: MGC-803; assay: Induction of apoptosis in human MGC803 cells assessed as increase in cleaved caspase-9 protein levels at 1 to 5 uM after 24 by Western blot analysis; assay type: functional, cell-based; in short: as §3
# [16] = system: MGC-803; assay: Induction of apoptosis in human MGC803 cells at 2 uM after 24 hrs by annexin V-FITC/propidium iodide staining-based assay (reference value: 2.3%); assay type: functional
# [17] = system: MGC-803; assay: Induction of apoptosis in human MGC803 cells at 5 uM after 24 hrs by annexin V-FITC/propidium iodide staining-based assay (reference value: 2.3%); assay type: functional
# [18] = system: MGC-803; assay: Induction of apoptosis in human MGC803 cells after 24 hrs by annexin V-FITC/propidium iodide staining-based assay; assay type: functional, cell-based
SMILES,IC50 [1] [µM],IC50 [2] [µM],IC50 [3] [µM],also measured
CCCSc1nc(N2CCOCC2)c2nc(Nc3ccccc3Cl)sc2n1,3.4,21.7,11.3,
CCCSc1nc(N2CCOCC2)c2nc(Nc3ccccc3)sc2n1,5.81,4.18,9.51,
CCCSc1nc(NCCc2cc3ccccc3[nH]2)c2nc(Nc3ccccc3)sc2n1,6.99,9.62,16.2,
CCCSc1nc(N2CCSCC2)c2nc(Nc3ccccc3)sc2n1,12.3,12.9,28.5,
c1ccc(CSc2nc(N3CCOCC3)c3nc(Nc4ccccc4)sc3n2)cc1,1.03,2.1,1.23,IC50 [4]: 39 µM; Ratio IC50 [5]: 37.8; Activity [6]: 11.5%; inhibition at 3 µM [7]: 86%; Activity [8]: Tde; Activity [9]: Active; Activity [10]: Active; Activity [11]: Active; Activity [12]: Dose-dependent effect; Activity [13]: Active; Activity [14]: Active; Activity [15]: Active; Activity [16]: 43.8%; Activity [17]: 73.9%; Activity [18]: Dose-dependent effect
CCCSc1nc(Nc2ccc(OC)cc2)c2nc(Nc3ccccc3)sc2n1,> 64,20.7,30.9,
CCCSc1nc(Nc2ccc(Cl)cc2)c2nc(Nc3ccccc3)sc2n1,12.5,12,20.3,
CCCSc1nc(N2CCOCC2)c2nc(Nc3ccccn3)sc2n1,9.35,7.73,8.84,
CCCSc1nc(NC2CC2)c2nc(Nc3ccccc3)sc2n1,> 64,41.7,32.4,
CCCSc1nc(Nc2ccccc2)c2nc(Nc3ccccc3)sc2n1,24.4,12.1,35.3,
CCCSc1nc(N2CCOCC2)c2nc(Nc3cccc4ccccc34)sc2n1,17.7,9.73,21.8,
CCCSc1nc(NCCc2cccs2)c2nc(Nc3ccccc3)sc2n1,11.3,10,17.7,
CCCSc1nc(N2CCN(Cc3ccccc3)CC2)c2nc(Nc3ccccc3)sc2n1,18.8,27,> 64,
CCCSc1nc(NCc2ccc(O)cc2)c2nc(Nc3ccccc3)sc2n1,21.9,9.23,17.3,
O=c1[nH]cc(F)c(=O)[nH]1 [FLUOROURACIL],,12.5,8.22,
CCCSc1nc(NCc2ccco2)c2nc(Nc3ccccc3)sc2n1,> 64,26.1,28,
CCCCc1ccc(Nc2nc(SCCC)nc3sc(Nc4ccccc4)nc23)cc1,17.4,14.8,13.1,
